Activity calls are given as the source filed them. No cut-off for these calls is given here.

Drawing on ChEMBL document CHEMBL3425411, “Synthesis of β-Carboline-Based N-Heterocyclic Carbenes and Their Antiproliferative and Antimetastatic Activities against Human Breast Cancer Cells” (J Med Chem, 2015), this text covers Activity, inhibition and IC50 for three molecules.

The subject of test [1] is MDA-MB-231. The experiment in a line: Cell cycle arrest in human MDA-MB-231 cells assessed as accumulation at G0/G1 phase at 10 uM after 24 hrs by propidium iodide staining-based flow cytometric analysis (reference value: 44.3 to 47.1%). Format: functional.
Test [2] concerns the target 72 kDa type IV collagenase (Homo sapiens) (UniProt P08253). Nature of the test: Inhibition of MMP-2 in human MDA-MB-231 cells at 1 to 7.5 uM after 24 hrs by gelatin zymographic method. Format: cell-based. In a few lines:
(§1)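 MDA-MB-231 cells, 1 × 10⁵ per well, treated 24 h with 0, 1, 2.5, 5 or 7.5 μM. Conditioned medium centrifuged and equal protein loaded on 8% SDS–PAGE containing 0.1% gelatin, run at 80 V. Triton X-100 washes, then developed 20 h at 37 °C in Tris-HCl pH 7.5 with NaCl, CaCl₂ and ZnCl₂. Coomassie stain, then destain.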

The target in test [3] is c-Jun N-terminal kinase, JNK (Homo sapiens) (UniProt P45983+P53779+P45984). Nature of the test: Inhibition of SAPK/JNK phosphorylation in human MDA-MB-231 cells at 7.5 to 10 uM after 24 hrs by Western blot analysis. Format: cell-based. The method, boiled down:
(§2)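 MDA-MB-231 cells treated 24 h, then lysed in RIPA buffer. 40 μg protein run on 10–15% SDS–PAGE and transferred to PVDF. Blocked in 5% milk, probed overnight at 4 °C with primary antibodies (phospho- and total ERK1/2, JNK, p38, cleaved caspase-3), then HRP secondary. ECL detection with β-actin as loading control. Blots representative of three experiments.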

Test [4] addresses MAP kinase p38 (Homo sapiens) (UniProt O15264+Q15759+Q16539+P53778). The experiment in a line: Induction of p38 MAPK phosphorylation in human MDA-MB-231 cells at 7.5 to 10 uM after 24 hrs by Western blot analysis. The test is classed as cell-based. The method, boiled down:
as §2

In test [5] the test system is MDA-MB-231. The experiment in a line: Induction of apoptosis in human MDA-MB-231 cells assessed as late apoptotic cells at 12.5 uM after 24 hrs by annexin V-propidium iodide/Alexa Fluor 488 staining-based flow cytometric analysis (reference value: 2.08 to 3.78%). The test is classed as functional. In a few lines: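 MDA-MB-231 cells, about 2 × 10⁵ per well, seeded in triplicate and treated for 24 h in RPMI-1640 with 10% FBS. Stained with Alexa Fluor 488 annexin V and propidium iodide, then read by flow cytometry. AV+/PI+ events were counted as late apoptotic and reported as percentage of cells relative to control. Three independent experiments, mean ± SEM.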

The subject of test [6] is MDA-MB-231. The experiment in a line: Downregulation of CDC25C expression in human MDA-MB-231 cells at 7.5 to 10 uM after 24 hrs by Western blot analysis. The test is classed as functional, cell-based. In a few lines: (§3)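 Cells were treated for 24 h. Lysates were made in RIPA buffer, and 40 μg protein was resolved on 10–15% SDS-PAGE and transferred to PVDF. Membranes were blocked with 5% milk and probed overnight at 4 °C with primary antibodies, then HRP secondaries. Detection was by ECL with β-actin as loading control. Blots represent three independent experiments.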

The test system of test [7] is MDA-MB-231. The experiment in a line: Downregulation of Bcl-XL expression in human MDA-MB-231 cells at 7.5 to 10 uM after 24 hrs by Western blot analysis. The test is classed as functional, cell-based. The method, boiled down: as §3
Test [8] deals with MDA-MB-231. The experiment in a line: Downregulation of CDK1 expression in human MDA-MB-231 cells at 7.5 to 10 uM after 24 hrs by Western blot analysis. The test is classed as functional, cell-based. In a few lines:
as §3

In test [9] the target is Matrix metalloproteinase-9 (Homo sapiens) (UniProt P14780). The experiment in a line: Inhibition of MMP-9 in human MDA-MB-231 cells at 1 to 7.5 uM after 24 hrs by gelatin zymographic method. Format: cell-based. The method, boiled down: as §1
The test system of test [10] is MDA-MB-231. Nature of the test: Upregulation of cleaved caspase-3 expression in human MDA-MB-231 cells at 7.5 to 10 uM after 24 hrs by Western blot analysis. Format: functional, cell-based. In a few lines: as §2
The nature of test [11]: Cytotoxicity against human H1299 cells assessed as growth inhibition after 24 to 72 hrs by MTT assay. Particulars: NCI-H1299. Format: functional, cell-based. The method, boiled down:
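About 5000 cells/well were grown 24 h in RPMI-1640 with 10% FBS, then given fresh medium with compound at various concentrations (from 10 mM DMSO stocks) for 24, 48 and 72 h. MTT (5 mg/mL stock) was added for 2 h and formazan dissolved in DMSO. Absorbance was read at 595 nm and expressed as percent proliferation versus DMSO control.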

Test [12] concerns MDA-MB-231. The experiment in a line: Downregulation of Bcl-2 expression in human MDA-MB-231 cells at 7.5 to 10 uM after 24 hrs by Western blot analysis. The test is classed as functional, cell-based. The method, boiled down: as §3
Test [13] relates to MDA-MB-231. Nature of the test: Downregulation of cyclin B expression in human MDA-MB-231 cells at 7.5 to 10 uM after 24 hrs by Western blot analysis. The test is classed as functional, cell-based. The method, boiled down: as §3
The test system of test [14] is MDA-MB-231. The experiment in a line: Induction of apoptosis in human MDA-MB-231 cells assessed as early apoptotic cells at 12.5 uM after 24 hrs by annexin V-propidium iodide/Alexa Fluor 488 staining-based flow cytometric analysis (reference value: 4.05 to 4.68%). The test is classed as functional.
Test [15] relates to MDA-MB-231. The experiment in a line: Cell cycle arrest in human MDA-MB-231 cells assessed as accumulation at G2/M phase at 10 uM after 24 hrs by propidium iodide staining-based flow cytometric analysis (reference value: 18.2 to 23.1%). The test is classed as functional.
Test [16] deals with MDA-MB-231. The experiment in a line: Antiinvasive activity against human MDA-MB-231 cells at 2.5 uM after 48 hrs by transwell assay. Format: functional, cell-based. In a few lines: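 Matrigel (growth factor reduced, diluted in serum-free medium) coated on 8 μm pore polycarbonate transwell membranes, set 2 h at 37 °C. 30 000 cells/well seeded in RPMI-1640 with 1% FBS plus compound; lower chamber had 10% FBS as chemoattractant. After 48 h, non-invaded cells were swabbed off and invaded cells were methanol-fixed and stained with 0.1% crystal violet. At least 10 random fields were counted and expressed versus control.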

Test [17] concerns MDA-MB-231. The experiment in a line: Downregulation of survivin expression in human MDA-MB-231 cells at 7.5 to 10 uM after 24 hrs by Western blot analysis. The test is classed as functional, cell-based. The method, boiled down: as §3
The test system of test [18] is MDA-MB-231. The experiment in a line: Cell cycle arrest in human MDA-MB-231 cells assessed as accumulation at G0/G1 phase at 2.5 uM after 24 hrs by propidium iodide staining-based flow cytometric analysis (reference value: 44.3 to 47.1%). The test is classed as functional.
Test [19] deals with MDA-MB-231. Nature of the test: Cell cycle arrest in human MDA-MB-231 cells assessed as accumulation at S phase at 10 uM after 24 hrs by propidium iodide staining-based flow cytometric analysis (reference value: 32.5 to 34.7%). Format: functional.
The subject of test [20] is MDA-MB-231. The experiment in a line: Induction of apoptosis in human MDA-MB-231 cells assessed as PARP cleavage at 7.5 to 10 uM after 24 hrs by Western blot analysis. The test is classed as functional, cell-based. In a few lines: as §3
In test [21] the test system is MDA-MB-231. The experiment in a line: Antimigratory activity against human MDA-MB-231 cells at 1 to 7.5 uM after 12 to 24 hrs by wound healing assay. The test is classed as functional, cell-based. The method, boiled down:
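2 × 10⁵ cells were plated in six-well plates and scratched with a 200 μL tip. Debris was removed, then cells were treated (0, 1, 2.5, 5, 7.5 μM; or 0–5 μM). The wound was photographed at 0, 12 and 24 h under 100× phase contrast. Area was measured as percent wound closure versus control. Three independent experiments, mean ± SEM.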

Test [22] concerns the target Mitogen-activated protein kinase; ERK1/ERK2 (Homo sapiens) (UniProt P27361+P28482). Nature of the test: Inhibition of ERK1/2 phosphorylation in human MDA-MB-231 cells at 7.5 to 10 uM after 24 hrs by Western blot analysis. Format: cell-based. In a few lines: as §2

Chain of Matrix metalloproteinase-9 (Homo sapiens) (P14780 whole entry): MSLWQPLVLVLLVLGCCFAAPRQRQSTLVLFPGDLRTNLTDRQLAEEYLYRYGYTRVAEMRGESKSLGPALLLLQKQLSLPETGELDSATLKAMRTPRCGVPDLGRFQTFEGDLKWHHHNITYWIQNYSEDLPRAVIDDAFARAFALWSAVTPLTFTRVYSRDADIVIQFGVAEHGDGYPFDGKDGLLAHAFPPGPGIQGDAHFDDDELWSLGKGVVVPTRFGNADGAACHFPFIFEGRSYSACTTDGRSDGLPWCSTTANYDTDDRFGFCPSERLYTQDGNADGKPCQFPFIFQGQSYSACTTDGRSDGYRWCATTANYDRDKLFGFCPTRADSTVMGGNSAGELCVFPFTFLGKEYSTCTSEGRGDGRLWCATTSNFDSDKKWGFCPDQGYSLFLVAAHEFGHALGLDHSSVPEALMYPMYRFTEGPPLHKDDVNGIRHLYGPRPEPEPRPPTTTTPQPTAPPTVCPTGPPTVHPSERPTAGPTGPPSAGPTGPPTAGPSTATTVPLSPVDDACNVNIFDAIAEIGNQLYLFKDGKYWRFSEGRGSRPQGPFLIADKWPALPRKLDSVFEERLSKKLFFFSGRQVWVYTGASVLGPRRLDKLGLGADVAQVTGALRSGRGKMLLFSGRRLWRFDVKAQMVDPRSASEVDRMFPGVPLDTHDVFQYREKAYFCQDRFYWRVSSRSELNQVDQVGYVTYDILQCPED
Chain of Mitogen-activated protein kinase; ERK1/ERK2 (Homo sapiens) (P27361 whole entry, looked up): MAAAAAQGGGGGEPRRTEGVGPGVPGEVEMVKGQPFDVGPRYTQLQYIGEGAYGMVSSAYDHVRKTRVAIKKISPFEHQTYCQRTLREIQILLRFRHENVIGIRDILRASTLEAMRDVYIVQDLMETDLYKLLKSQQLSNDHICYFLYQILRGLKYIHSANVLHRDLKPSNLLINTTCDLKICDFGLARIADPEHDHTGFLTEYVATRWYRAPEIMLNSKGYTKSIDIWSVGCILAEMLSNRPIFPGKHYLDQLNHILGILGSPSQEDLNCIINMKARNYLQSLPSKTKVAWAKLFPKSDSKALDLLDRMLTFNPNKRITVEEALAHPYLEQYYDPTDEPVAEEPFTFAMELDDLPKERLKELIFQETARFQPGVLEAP
Chain of Mitogen-activated protein kinase; ERK1/ERK2 (Homo sapiens) (P28482 whole entry, looked up): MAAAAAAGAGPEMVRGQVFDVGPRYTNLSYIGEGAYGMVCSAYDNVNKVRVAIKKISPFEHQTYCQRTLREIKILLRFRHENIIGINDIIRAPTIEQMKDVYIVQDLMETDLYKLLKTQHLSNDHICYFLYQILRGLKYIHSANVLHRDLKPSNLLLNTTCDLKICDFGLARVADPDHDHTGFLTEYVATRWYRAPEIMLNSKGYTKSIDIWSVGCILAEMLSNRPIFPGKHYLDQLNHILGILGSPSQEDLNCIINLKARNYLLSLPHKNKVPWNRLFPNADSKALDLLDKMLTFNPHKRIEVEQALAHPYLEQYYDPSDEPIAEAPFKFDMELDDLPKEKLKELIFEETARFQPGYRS
Chain of 72 kDa type IV collagenase (Homo sapiens) (P08253 110-660 limits assumed): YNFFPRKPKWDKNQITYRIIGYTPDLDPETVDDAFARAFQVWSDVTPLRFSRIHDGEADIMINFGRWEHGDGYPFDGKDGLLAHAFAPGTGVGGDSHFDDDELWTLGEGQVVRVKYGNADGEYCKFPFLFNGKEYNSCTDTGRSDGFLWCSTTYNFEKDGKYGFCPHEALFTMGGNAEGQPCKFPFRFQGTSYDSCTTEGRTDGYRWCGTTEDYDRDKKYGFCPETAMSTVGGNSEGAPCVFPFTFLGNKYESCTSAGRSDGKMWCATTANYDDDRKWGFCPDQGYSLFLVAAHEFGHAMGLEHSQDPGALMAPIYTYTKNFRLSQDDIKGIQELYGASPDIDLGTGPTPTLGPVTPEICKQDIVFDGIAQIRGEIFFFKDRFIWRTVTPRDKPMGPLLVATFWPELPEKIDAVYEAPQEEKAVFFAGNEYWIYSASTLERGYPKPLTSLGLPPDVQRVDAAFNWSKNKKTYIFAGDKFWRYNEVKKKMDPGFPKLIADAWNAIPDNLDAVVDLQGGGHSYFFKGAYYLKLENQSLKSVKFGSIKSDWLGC

Regarding `COC(=O)c1cc2c3ccccc3[nH]c2c2cn(-c3ccc(C)cc3Br)c[n+]12.[Cl-]`, the Activity with MDA-MB-231 [1] came to 35.3%; with MDA-MB-231 [5], 17.42%; in the test with MDA-MB-231 [14], 64.96%; in the test with MDA-MB-231 [15], 38.2%; in the test with MDA-MB-231 [18] it was 56.8%; in the test with MDA-MB-231 [19], 26.3%. For the same molecule, the inhibition result in test [2], in test [3], in test [9] and in [22] was “Active” in each case. Moreover, the result (in test [4]; with MDA-MB-231 [6]; in the test with MDA-MB-231 [7]; with MDA-MB-231 [8]; in the test on MDA-MB-231 [10]; with MDA-MB-231 [12]) was Active. Besides, the result in the test on MDA-MB-231 [13], with MDA-MB-231 [16], in the test on MDA-MB-231 [17], in the test with MDA-MB-231 [20] and in the test with MDA-MB-231 [21] was Active. Besides, the IC50 in [11] amounted to 7.8 µM.
In the case of `COC(=O)c1cc2c3ccccc3[nH]c2c2cn(-c3ccc(C(F)(F)F)cc3)c[n+]12.[Cl-]`, the Activity in the test on MDA-MB-231 [1] was determined as 31.1%; with MDA-MB-231 [5], 13.43%; in the test with MDA-MB-231 [14], 31.17%; with MDA-MB-231 [15], 39%; in the test on MDA-MB-231 [18], 50.4%; with MDA-MB-231 [19], 29.7%. The inhibition result in test [2], in [3], in test [9] and in test [22] was “Active” in each case. Moreover, the result (in test [4]; with MDA-MB-231 [6]; in the test with MDA-MB-231 [7]; in the test on MDA-MB-231 [8]; with MDA-MB-231 [10]; in the test with MDA-MB-231 [12]) was Active. For the same molecule, the result with MDA-MB-231 [13], in the test with MDA-MB-231 [16], in the test with MDA-MB-231 [17], with MDA-MB-231 [20] and in the test with MDA-MB-231 [21] was Active. For the same molecule, in test [11], the IC50 was 4.48 µM.
As to `COC(=O)c1cc2c3ccccc3[nH]c2c2cn(-c3ccc(F)cc3Cl)c[n+]12.[Cl-]`, in test [11], the IC50 worked out at 5.13 µM. Further, the Activity in the test with MDA-MB-231 [18] amounted to 46.7%.
